High-throughput results from PubChem BioAssay.
Compounds with a hit are over-represented: about 6.7% of the library has one in this group of screens.
PREPL inh – inhibitors of human prolyl oligopeptidase-like enzyme PREPL; recombinant PREPL, fluorescence polarization activity-based probe; inhibition, % at 5.96 µM; 320,000 tested, 0.68% active; in the data active means inhibition above about 43%
Target sequence (Q4J6C6 whole entry, looked up): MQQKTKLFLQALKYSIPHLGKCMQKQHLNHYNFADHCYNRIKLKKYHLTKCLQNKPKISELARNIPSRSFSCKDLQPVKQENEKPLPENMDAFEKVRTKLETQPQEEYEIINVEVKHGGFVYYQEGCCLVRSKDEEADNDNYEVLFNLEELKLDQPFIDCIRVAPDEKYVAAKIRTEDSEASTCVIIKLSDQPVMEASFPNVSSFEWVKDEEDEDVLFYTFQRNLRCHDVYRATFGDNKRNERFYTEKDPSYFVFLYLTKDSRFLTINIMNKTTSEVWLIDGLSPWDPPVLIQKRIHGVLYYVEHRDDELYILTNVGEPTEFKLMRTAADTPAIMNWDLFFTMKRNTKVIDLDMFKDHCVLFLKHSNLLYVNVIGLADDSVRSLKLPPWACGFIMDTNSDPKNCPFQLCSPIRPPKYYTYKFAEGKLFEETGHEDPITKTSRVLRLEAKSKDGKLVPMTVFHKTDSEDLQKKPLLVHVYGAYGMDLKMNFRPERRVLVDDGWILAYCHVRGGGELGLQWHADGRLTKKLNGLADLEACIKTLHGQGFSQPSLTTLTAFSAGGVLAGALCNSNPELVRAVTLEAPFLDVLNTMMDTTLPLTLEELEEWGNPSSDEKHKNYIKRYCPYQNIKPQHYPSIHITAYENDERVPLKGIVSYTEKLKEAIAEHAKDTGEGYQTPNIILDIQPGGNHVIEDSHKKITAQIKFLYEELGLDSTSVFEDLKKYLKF
Beta cell apopt – blocks beta cell apoptosis; INS-1E cytokine-induced death, ATP luminescence, 48 h; percent of positive-control rescue, neutral wells zero; protection from apoptosis, % (concentration not given with the values); 300,000 tested, 0.8% active;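 active means Every replicate reaches about 75%, or at least half do and their mean reaches it too, limit read from the data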;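 further: higher means more ATP so stronger rescue from cytokine killing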
T cruzi repl – blocks replication of Trypanosoma cruzi. T. cruzi beta-gal in NIH3T3, luminescence, 90 h. inhibition, % (test concentration not listed). 300,000 tested, 1.4% active. AID 1885;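 active means mean inhibition across valid replicates above about 55%, limit read from the data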;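 further: signal also drops with host cell toxicity which is not excluded here; higher percent means less beta-gal luminescence so fewer parasites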
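Test system: β-gal T. cruzi (Tulahuen C4) inside NIH/3T3 cells / Quantity: 5,000 cells/well / Measured by: luminescence from GalScreen with 0.05% NP40, read after 60 min / Medium: DMEM plus 2% FBS / Measure: parasite load inhibition, % / Reagent: Tulahuen C4 trypomastigotes, 5000/well / Schedule: co-culture of at least 90 h after 3 h attachment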
GRIN3A LBD mod – modulators (binders) of human NR3A ligand-binding domain | 340,000 tested, 2.5% active | Tm shift relative to glycine control, % at 25 µM | NR3A LBD differential scanning fluorimetry, Tm shift; 0% = protein alone, 100% = glycine-bound protein;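 active means melting temperature shift of at least 10% of the positive control shift, at one fixed dose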
CHOP inhibitor – CHOP inhibition in unfolded protein response; CHO-K1 CHOP-promoter luciferase, tunicamycin-induced, 15-18 h; inhibition, % at 10 µM; 220,000 tested, 3.8% active;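 active means compounds that reduced the stress-induced luciferase reporter signal by more than about 70% of percent inhibition, limit read from the data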
CSC inhib – cancer stem cell inhibition. cancer stem cell-like cells viability, luminescence. inhibition, % at 7.5 µM. 300,000 tested, 1.1% active; in the data active means inhibition above about 75%; tested in HMLE shEcad cells
A number is an active result; i = inactive; nt = no result given.

SMILES	PREPL inh	Beta cell apopt	T cruzi repl	GRIN3A LBD mod	CHOP inhibitor	CSC inhib
COc1ccc(-c2cc(=O)[nH][nH]2)cc1OC	i	i	i	13	i	i
COc1ccc(/C(C)=N/NC(=O)CNC(=O)C(c2ccccc2)c2ccccc2)c(OC)c1	i	i	i	i	nt	i
O=C(CSc1ncn(-c2ccccc2)n1)Nc1ccc2c(c1)OCCO2	i	i	i	i	i	i
CC(C)(C)C(=O)/C=c1\[nH]c(=O)/c(=C\c2ccc(F)cc2)s1	i	i	i	i	81	i
Cc1ccc(NC(=O)C2CCN(S(=O)(=O)c3ccc4c(c3)NC(=O)C(C)S4)CC2)cc1Cl (configuration not stated)	i	107.2	i	10.1	nt	i
O=C(Nc1cc(C(F)(F)F)ccc1N1CCOCC1)c1n[nH]c(=O)c2ccccc12	i	i	i	i	78.3	i
CC(C)(C)OC(=O)NCCCCCO	i	i	nt	i	nt	i
CCN1CCCc2cc(CN(CCN3CCOCC3)C(=S)Nc3cccc(OC)c3)ccc21	i	i	i	i	i	i
Cc1c(NC(=O)COC(=O)c2ccc(Br)o2)c(=O)n(-c2ccccc2)n1C	i	i	i	i	i	i
CC(NC(=O)c1ccc(S(=O)(=O)Nc2ccccc2Cl)cc1)c1ccncc1 (configuration not stated)	i	i	nt	i	nt	i
O=C(NCc1ccccc1F)C(=O)NCC1CCCN1S(=O)(=O)c1cccs1 (configuration not stated)	i	i	i	i	nt	i
Nc1ccc(S(=O)(=O)c2ccccc2)nc1	i	i	i	i	nt	i
O=C(O)c1cccc(N/N=C/c2cccc3ccccc23)c1	i	i	i	i	nt	i
O=C1c2ccccc2C(=O)C12OC2c1ccc(Cl)cc1Cl (configuration not stated)	i	i	nt	i	88	i
C/C(=N\NC(=O)c1cc(O)cc(O)c1)c1ccc(NC(=O)Cc2ccccc2)cc1	i	i	i	i	nt	i
Cc1nc(-c2ccc(C(=O)Nc3ccc(F)cc3)cc2)cs1	i	i	i	10.9	i	i
Cc1cc(C)c(C)c(S(=O)(=O)NC2CCN(Cc3ccccc3)CC2)c1C	i	i	i	i	79	i
CCCCOc1ccccc1C(=O)N(Cc1ccco1)C1CCS(=O)(=O)C1 (configuration not stated)	i	i	i	i	nt	i
NC(=O)C1CCCN(C(=O)c2ccc3c(c2)NC(=O)CS3)C1 (configuration not stated)	i	i	nt	i	nt	i
CN(/N=C/c1c[nH]c2ccccc12)c1cnn(-c2ccc(F)c(Cl)c2)c(=O)c1Cl	i	i	i	259	i	i
COCCOC(=O)C1=C(C)NC(C)=C(C(=O)OC(C)C)C1c1cccc([N+](=O)[O-])c1 (configuration not stated)	i	i	62	i	i	i
Cc1ccsc1-c1nc(-c2ccccc2)c(-c2ccccc2)[nH]1	i	i	i	i	82	i
CCn1c(SCC(=O)Nc2sc3c(c2C#N)CCC(C(C)(C)C)C3)nnc1-c1ccco1 (configuration not stated)	i	i	i	i	78	i
O=C(Cc1ccccc1)NC1CCN(Cc2ccccc2)CC1	i	i	i	i	i	i
CCCc1nn2c(=O)cc(CSCC(=O)Nc3ccccc3OC)nc2s1	i	i	i	i	nt	i
SMILES	PREPL inh	Beta cell apopt	T cruzi repl	GRIN3A LBD mod	CHOP inhibitor	CSC inhib
Cc1cc(C)c(C)c(S(=O)(=O)NCCCn2ccnc2)c1C	i	i	i	i	nt	i
CC1C(c2ccccc2)N(C)C(c2ccccc2)C(C)C1(O)C#Cc1ccccc1 (configuration not stated)	i	i	nt	i	i	nt
Cc1ccc(S(=O)(=O)NC(=O)Nc2ccc(N(C)C)cc2)cc1	i	i	57	i	nt	i
O=c1nc(Nc2ccccc2)sc2ccc([N+](=O)[O-])cc12	i	i	i	20	i	i
C(=N\Nc1nc(Nc2ccccc2)nc(N2CCOCC2)n1)/c1c[nH]c2ccccc12	i	nt	72	18	i	i
COc1ccc(C(=O)NC2CCCCC2)cc1OC1CCN(C(C)C)CC1	i	i	i	13	nt	i
CC(C)c1ccc(NC(=O)NC2CCN(CC(=O)Nc3cccc4ccccc34)CC2)cc1	i	i	56	i	i	i
CC(C)N(C(=O)[C@H]1CC(CC(=O)NCC23CC4CC(CC(C4)C2)C3)C(=O)N2CCc3c([nH]c4ccccc34)[C@]12C)C(C)C (some centres not stated)	i	nt	nt	i	nt	nt
COc1ccc(Cl)cc1NC(=S)N(Cc1cccnc1)Cc1ccco1	i	i	66.2	i	i	i
Cn1c(=O)n(Cc2ccccc2F)c2ccccc21	i	i	i	i	i	nt
CSc1ncccc1C(=O)OCC(=O)Nc1cc(C(F)(F)F)ccc1N1CCOCC1	i	i	i	i	71.0	i
O=C(NCCCc1ccccc1)C1CCN(c2nnc(-n3cccc3)s2)CC1	i	nt	i	i	i	i
Cc1ccc(NCc2nnc(SCC(=O)N3CCCc4ccccc43)o2)c(C)c1	i	i	i	i	75	i
CC1CCN(Cc2c(C(=O)N/N=C/c3cc(Br)ccc3O)nnn2-c2nonc2N)CC1	i	89.5	59.2	12.9	nt	nt
Cc1ccc(OCCn2cnc3c2c(=O)n(C)c(=O)n3C)cc1	i	i	i	i	nt	i
Nc1nc(=S)c2ncn(C3CCCC3)c2[nH]1	nt	i	i	i	i	i
CCCCCN1CN(S(=O)(=O)c2cccs2)c2nc3ccccc3nc21	i	i	i	i	i	i
CC(C)(O)C#Cc1ccc(CN2CCCC(CO)(Cc3cccc(Cl)c3)C2)cc1 (configuration not stated)	i	i	58	i	i	i
O=C1C2C(c3ccccc3)(C(=O)N1c1ccc(Cl)cc1)C2(c1ccccc1)c1ccccc1 (configuration not stated)	i	i	i	i	i	75
C/C(=N\Nc1ccc(C(F)(F)F)cc1[N+](=O)[O-])C1CC1	i	i	i	14.3	i	i
COC(=O)c1cn(Cc2ccccn2)c(=O)c2ccccc12	i	i	i	i	i	i
COc1ccc(N=Nc2nc(-c3ccccc3)c(-c3ccccc3)[nH]2)cc1	i	i	i	i	i	i
CC(=O)Nc1ccc(C=NNc2ccc([N+](=O)[O-])cc2S(=O)(=O)Nc2ccccc2C(=O)O)cc1	i	i	nt	29	nt	i
O=C(CN(c1cccc([N+](=O)[O-])c1)S(=O)(=O)c1ccccc1)NCc1cccnc1	i	i	i	i	nt	i
Cc1csc(SCC(=O)Nc2ccc(C)c(F)c2)n1	i	nt	nt	i	nt	nt
Cc1ccc(-c2csc3ncnc(Sc4nnc(CN5CCCCCC5=O)o4)c23)cc1	i	i	i	i	nt	81
O=C(COC(=O)C1CCN(S(=O)(=O)c2ccccc2)CC1)NCCc1ccccc1	i	i	nt	i	nt	i
CC1(C)NC(=O)N(CC(=O)OCC(=O)Nc2cc(S(=O)(=O)N3CCCCCC3)ccc2Cl)C1=O	i	i	i	i	i	i
Fc1ccc(Oc2cc(N3CCOCC3)nc(-c3ccccc3)n2)c(F)c1	i	i	i	i	87	i
